Screening results from PubChem BioAssay.
MC4R ag barr: agonists of human melanocortin 4 receptor (MC4R) beta-arrestin. activation, % at 8.9 µM. U2OS MC4R beta-arrestin complementation, luminescence; percent of melanotan II response, DMSO zero. hit rate 0.98% among 360,000. AID 540308;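 active = activation above a per-plate cutoff, the mean activation of sample wells on that plate plus 3 SD, cut at about 8% in these data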
ANO1 block: inhibitors of mouse TMEM16A calcium-activated chloride channel; Q8BHY3; HEK293 TMEM16A/YFP iodide influx fluorescence, ionomycin; normalized B-score (activity score, 25-100; higher = stronger inhibition) at 10 µM; hit rate 1.2% among 310,000;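 active = ratio plate-corrected score three or more library SD toward inhibition, starting fluorescence score within five deviations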;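 also: score derived from kinetic fluorescence span divided by baseline fluorescence per well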
Target sequence (Q8BHY3 whole entry, looked up): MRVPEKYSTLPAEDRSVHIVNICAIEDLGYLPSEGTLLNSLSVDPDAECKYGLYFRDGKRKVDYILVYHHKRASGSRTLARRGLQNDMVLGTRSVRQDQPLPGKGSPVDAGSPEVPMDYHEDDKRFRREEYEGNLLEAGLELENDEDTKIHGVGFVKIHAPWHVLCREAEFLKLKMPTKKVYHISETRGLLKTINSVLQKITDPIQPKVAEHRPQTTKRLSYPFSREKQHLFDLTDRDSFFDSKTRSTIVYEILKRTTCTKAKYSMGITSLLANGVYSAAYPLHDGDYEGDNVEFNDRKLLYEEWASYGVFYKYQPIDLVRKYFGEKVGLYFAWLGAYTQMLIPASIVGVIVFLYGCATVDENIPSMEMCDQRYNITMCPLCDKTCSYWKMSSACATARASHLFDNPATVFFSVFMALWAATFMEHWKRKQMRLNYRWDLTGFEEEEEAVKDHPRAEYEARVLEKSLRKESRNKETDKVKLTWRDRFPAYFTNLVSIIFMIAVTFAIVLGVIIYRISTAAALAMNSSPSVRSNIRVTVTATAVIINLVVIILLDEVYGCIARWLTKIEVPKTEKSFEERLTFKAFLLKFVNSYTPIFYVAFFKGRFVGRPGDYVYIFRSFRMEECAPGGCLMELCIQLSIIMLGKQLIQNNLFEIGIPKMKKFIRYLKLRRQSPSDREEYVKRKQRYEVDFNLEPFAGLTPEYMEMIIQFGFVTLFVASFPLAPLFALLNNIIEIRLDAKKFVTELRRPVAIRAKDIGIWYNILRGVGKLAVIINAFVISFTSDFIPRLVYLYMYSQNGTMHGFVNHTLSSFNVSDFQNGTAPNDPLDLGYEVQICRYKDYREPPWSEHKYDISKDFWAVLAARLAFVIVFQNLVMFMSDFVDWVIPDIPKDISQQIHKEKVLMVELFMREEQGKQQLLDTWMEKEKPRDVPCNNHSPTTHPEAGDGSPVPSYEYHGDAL
MIN6 prolif: induces beta-cell replication in MIN6 cells. MIN6 cells proliferation, ATPlite luminescence, 48 h; cells starved in 0.2% serum; 100% = growth in 10% serum. proliferation, % at 10 µM. hit rate 0.29% among 330,000. AID 2380;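 active = compounds whose signal lies at least 3.5 SD above the mean of all wells on their plate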;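 also: 0% = DMSO-treated cells in low-serum medium and 100% = 10% serum control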
TMEM16A act: activates or potentiates the mouse TMEM16A chloride channel; Q8BHY3; HEK293 TMEM16A/YFP-H148Q/I152L, iodide quench fluorescence; active compounds read low; B-score at 10 µM; hit rate 0.3% among 340,000;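 active = fluorescence-ratio B-score plate-corrected deviation score at least 3 library SD below zero, with starting fluorescence score within 5 deviations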;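 also: channel opened by trigger with iodide after compound preincubation; score built on the fluorescence ratio of max minus min over baseline; more negative score means more quench and so TMEM16A activation or potentiation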
MC4R antag cAMP: antagonists of human melanocortin 4 receptor (MC4R); hit rate 0.48% among 360,000; MC4R-expressing cells, MTII-stimulated cAMP, LANCE TR-FRET; AID 540295; P32245; inhibition, % at 6.5 µM;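 active = inhibition above its plate's cutoff, the mean of tested wells on that plate plus 3 SD, cut at about 29% in these data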;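 also: 0% = Melanotan II alone and 100% = Melanotan II plus saturating MCL0020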
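System: U2OS cells stably expressing human melanocortin 4 receptor (MC4R). Reagent: Melanotan II challenge after compound preincubation. Doses: 6.5 µM. Times: 30-min compound, 1-h challenge, 1-h detection, room temperature. Measured by: TR-FRET with Eu-cAMP and labeled anti-cAMP, 671 nm. Replicates: singlicate.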
m5-HT2A agonist: agonists of mouse serotonin 5-HT2A receptor (HTR2A); CHO-K1 mHTR2A beta-arrestin complementation, luminescence; percent of 30 µM serotonin response; activation, % at 7.6 µM; hit rate 0.66% among 360,000;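 active = activation above a run cutoff, the mean activation of all tested compounds plus 3 SD, cut at about 14% in these data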;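 also: 0% = plate median of compound wells and 100% = 30 µM serotonin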
TMEM16A reconf: re-confirmation of mouse TMEM16A chloride channel inhibitors; shares compounds with ANO1 block; HEK293 TMEM16A/YFP-H148Q, iodide quench fluorescence; ionomycin added to raise cell calcium; inhibition, % at 10 µM; hit rate 39% among 2,300; AID 652189;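 active = mean duplicate percent inhibition, scaled so buffer wells are 0 and the reference blocker 100, over three buffer SD above buffer mean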
TMEM16A Ca cntr: calcium mobilization counter-screen hit for TMEM16A inhibitor series; shares compounds with ANO1 block; TMEM16A/YFP HEK293, Fluo4 calcium mobilization; calcium response (% of ionomycin), % at 10 µM; hit rate 2% among 2,300; AID 652231;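 active = duplicate-averaged calcium signal over 20% of the ionomycin maximum, relative to buffer baseline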;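 also: each well's signal is peak minus trough fluorescence divided by its pre-addition baseline; 0% = buffer wells and 100% = ionomycin wells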
Parental YFP cnt: counter-screen for TMEM16A inhibitors: effect in parental YFP-HEK293 cells; 2,300 tested, under 10 active; shares compounds with ANO1 block; YFP ratio F(max-min)/F0 at 10 µM; iodide YFP quench, ionomycin; AID 652233;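 active = yellow fluorescent protein signal ratio exceeding the buffer control mean by over 5 SD of those controls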;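 also: ratio is mean of duplicate wells from kinetic YFP trace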
ClC-1 inh: rat ClC-1 inhibition, TMEM16A specificity screen; shares compounds with ANO1 block; CHO ClC-1-YFP, iodide influx fluorescence quench; iodide control reads 0, buffer control 100; 2,300 tested, under 10 active; ratio percent, % at 10 µM;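 active = duplicate-mean ratio percent above the mean of iodide-only control wells, which defines zero, plus 5 of their SD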;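 also: higher percent means stronger block of ClC-1 iodide influx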
MOR ag counter: OPRM1 agonism in mouse HTR2A counterscreen. shares compounds with m5-HT2A agonist. activation, % at 9.3 µM. AID 624380. hit rate 5.3% among 2,300. U2OS OPRM1 beta-arrestin PathHunter, luminescence; DMSO 0%, DAMGO 9.3 µM 100%;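 active = mean activation above the mean of DMSO-only wells plus 3 SD, cut at about 0.5% in these data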
HTR2A ag conf: confirmation of mouse HTR2A serotonin receptor agonists. activation, % at 7.6 µM. shares compounds with m5-HT2A agonist. AID 624381. hit rate 19% among 2,300. CHO-K1 PathHunter beta-arrestin recruitment, luminescence; DMSO 0%, 30 µM serotonin 100%;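 active = mean activation across triplicates above the hit threshold derived in the original primary screen, cut at about 15% in these data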
An asterisk follows results filed as active; i = inactive; / = not tested or not shown. The list is not random: actives were taken first. Their share in the collection is about 3.4%.

SMILES | MC4R ag barr | ANO1 block | MIN6 prolif | TMEM16A act | MC4R antag cAMP | m5-HT2A agonist | MOR ag counter | HTR2A ag conf | others
c1ccc2oc(N3CCNCC3)nc2c1 | -1 | i | -2 | i | -2 | 29* | 0 | 11
COc1cccc(CNCCc2c[nH]c3ccccc23)c1 | -2 | i | -2 | / | 4 | 32* | 0 | 34*
O=C(c1c[nH]cc1-c1ccccc1)c1cccc2ccccc12 | 3 | i | -4 | i | 2 | 20* | 0 | 6
CCC(C)C1NC(=O)C(NC(=O)C(CC(C)C)N(C)C(=O)C2CCCN2C(=O)C(C)O)C(C)OC(=O)C(Cc2ccc(OC)cc2)N(C)C(=O)C2CCCN2C(=O)C(CC(C)C)NC(=O)[C@H](C)C(=O)[C@H](C(C)C)OC(=O)CC1O (stereo partly specified) | -1 | / | / | i | 3 | 0 | / | /
Cc1ccccc1-c1ccc2n1Cc1cnnn1-c1ccccc1-2 | 0 | / | / | / | -1 | 4 | / | /
CCN1CCC2(CC1)NC(=O)c1ccccc1O2 | 2 | i | 0 | i | 14 | 4 | / | /
CC(C)C(=O)c1cn(Cc2ccccc2C#N)c2ccccc12 | 0 | i | 7 | i | 13 | 5 | / | /
CCC(=NCCc1c[nH]c2ccccc12)c1c(O)n(C)c(=O)n(C)c1=O | 0 | 100* | -4 | i | 16 | 27* | 0 | -1 | TMEM16A reconf=19%*;TMEM16A Ca cntr=i;Parental YFP cnt=-0.97;ClC-1 inh=-26
CC(NCc1ccccc1Cl)C(O)c1ccccc1 (stereo unspecified) | 2 | i | -4 | i | 6 | -2 | / | /
CC(=NCCN1CCCCC1)c1c(O)n(-c2ccc(Cl)cc2)c(=O)[nH]c1=O | -2 | i | 1 | i | 14 | 2 | / | /
CC(=O)C1C(N2CC2)CC2C3CC=C4CC(O)CCC4(C)C3CCC21C (stereo unspecified) | -3 | / | / | i | -6 | 33* | -1 | 2
CCCCCSc1cc(OC)c(CCNC)cc1OC | 5 | i | -4 | i | -5 | 15* | 0 | 6
Cc1cc2c(cc1C)NP(=S)(c1ccccc1)N2 | 0 | / | / | i | -3 | -5 | / | /
Oc1ccc(-[n+]2c(-c3ccccc3)cc(-c3ccccc3)cc2-c2ccccc2)cc1 | 4 | i | -8 | i | 3 | 21* | 0.5* | 16*
Cc1ccccc1NC(=O)N1Cc2ccccc2-n2nncc2C1 | -3 | / | / | / | 0 | 2 | / | /
O=C(NN=Cc1ccc(N(CCCl)CCCl)cc1)c1cc(=O)[nH]c(=O)[nH]1 | 1 | / | / | i | 2 | 18* | -1 | -2
Oc1ccc(C2=CCNCC2)cc1O | 1 | i | -8 | i | -12 | 36* | 0 | 117*
CCC(C)C(NC(=O)CCCNC(=O)CCC(=O)OC1O[C@H]2OC3(C)CC[C@H]4[C@H](C)CCC(C1C)C24OO3)C(=O)O (stereo partly specified) | -3 | i | -5 | i | 9 | 21* | 0.6* | -4
CCOP(=O)(OCC)Oc1cc(C)c(N(C)C)c(C)c1 | -1 | i | / | i | 10 | 0 | / | /
COc1ccc(-n2nnnc2C(c2ccccc2OC(F)(F)F)N2CCC(n3c(=O)[nH]c4ccccc43)CC2)cc1 (stereo unspecified) | / | / | / | / | / | 16* | / | 7
COc1cccc(N2CCN(Cc3cccc(Cl)c3)CC2)c1 | -1 | i | -1 | i | -5 | 7 | / | /
COC(=O)C1=C(c2ccc(OC(F)(F)F)cc2)C[C@@H]2CC[C@H]1N2C(=O)NCc1cc(C)oc1C(F)(F)F | -2 | / | -7 | i | 13 | -1 | / | /
NCCc1c[nH]c2ccccc12 | -1 | i | -2 | i | -4 | 10 | / | /
CC(NC1=NCCS1)c1ccccc1 (stereo unspecified) | -3 | i | -5 | i | -4 | 0 | / | /
O=c1[nH]c(=S)n(CCC2=CCCCC2)c(O)c1C=NC1CCN(Cc2ccccc2)CC1 | -1 | 100* | -6 | i | 4 | -1 | / | / | TMEM16A reconf=i;TMEM16A Ca cntr=i;Parental YFP cnt=-1.2;ClC-1 inh=-16
SMILES | MC4R ag barr | ANO1 block | MIN6 prolif | TMEM16A act | MC4R antag cAMP | m5-HT2A agonist | MOR ag counter | HTR2A ag conf | others
CCc1ccc2nc(N3CCC(C(=O)N4CCC5(CC4)OCCO5)CC3)sc2c1 | 0 | 100* | -4 | i | 1 | 4 | / | / | TMEM16A reconf=i;TMEM16A Ca cntr=21%*;Parental YFP cnt=-1.1;ClC-1 inh=6
COc1ccc(/C=C/C=C2C(=O)NC(=S)NC2=O)cc1 | 0 | / | / | i | 0 | -1 | / | /
CCOC(=O)c1c(C)n(C(C)C)c2ccc(OC(=O)c3ccc(N4C(=O)CCC4=O)cc3)cc12 | 1 | i | 0 | i | 6 | 16* | 0 | 3
COC(=O)C1=C(c2ccc(OCc3ccccc3)c(F)c2)C[C@@H]2CC[C@H]1N2C | 4 | / | / | / | 12 | -6 | / | /
CN1C(=O)C(=Cc2c(OCc3cnc(Cl)s3)ccc3ccccc23)C(=O)N(C)C1=O | -2 | i | -3 | i | 4 | 4 | / | / | TMEM16A reconf=i;TMEM16A Ca cntr=i;Parental YFP cnt=-1.2;ClC-1 inh=1
Clc1cccc(CNCCc2ccc3c(c2)OCO3)c1 | 3 | i | 1 | i | 11 | 32* | 0 | 8
O=S(=O)(c1cccc2ccccc12)N1Cc2ccccc2-n2nncc2C1 | -1 | / | / | / | 3 | 2 | / | /
CCN(CC)c1ccc(N=Cc2c(O)n(-c3ccccc3)c(=O)[nH]c2=O)cc1 | -1 | i | -4 | i | -8 | 2 | / | / | TMEM16A reconf=i;TMEM16A Ca cntr=i;Parental YFP cnt=-0.93;ClC-1 inh=-13
